What was measured:
M4Beu cell line [1] = assay: In vitro cytotoxicity against M4Beu cells when co-administered with 50 uM cystemustine.; format: functional; details: Homo sapiens, read-out: ED50 (the source's name)
In short: (§1)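 M4Beu cells were plated at 200 cells/dish and left to adhere 20 h. They were given compound at 0-400 µM (100 mM DMSO stock) for 4 h at 37 °C, then 50 µM cystemustine for 2 h at 37 °C, then grown 14 days. Methanol-fixed, crystal-violet-stained colonies (>50 cells) were counted. ED50 was read graphically from the concentration plot of survival decrease relative to cystemustine alone. Each dose ran ≥3 times in triplicate.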

M4Beu cell line [2] = assay: In vitro cytotoxicity in M4Beu cells after 4 hr exposure to 300 uM.; format: functional, Homo sapiens
In short: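 Colony-forming assay: M4Beu cells plated at 200 cells/dish, allowed to adhere 20 h, then exposed 4 h at 37 °C to compound at 300 µM (from 100 mM DMSO stock) with no cystemustine step. Medium then replaced, cells grown 14 days, fixed in methanol, stained with crystal violet. Colonies >50 cells counted; survival as percent of untreated control; at least three experiments in triplicate.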

M4Beu cell line [3] = assay: Effective dose of compound associated with cystemustine (50 uM), required to reduce by 50% cell survival rate (M4Beu cells); format: functional; details: Homo sapiens, read-out: ED50 (the source's name); in short: as §1

SMILES	EC50 (M4Beu cell line [1])	Cell survival (M4Beu cell line [2])	EC50 (M4Beu cell line [3])
CC(=O)Nc1nc(OCc2ccc(Br)cc2)c2ncn([C@H]3C[C@H](O)[C@@H](CO)O3)c2n1	211 µM		
CC(=O)Nc1nc(OC(c2ccccc2)c2ccccc2)c2ncn(C3O[C@H](CO)[C@@H](O)[C@H]3O)c2n1 (stereo not given in full)	400 µM		
Nc1nc(OCc2ccc(I)cc2)c2ncn(C3O[C@H](CO)[C@@H](O)[C@H]3O)c2n1 (stereo not given in full)	122 µM	100%	
CC(=O)Nc1nc(OCc2ccc(Br)cc2)c2ncn(C3CC(OC(C)=O)C(COC(C)=O)O3)c2n1 (stereo not given)	216 µM		
CC(=O)Nc1nc(OCc2ccc(Br)cc2)c2ncn(C3OC(COC(C)=O)C(OC(C)=O)C3OC(C)=O)c2n1 (stereo not given)			400 µM
CC(=O)Nc1nc(OCc2ccc(I)cc2)c2ncn(C3CC(OC(C)=O)C(COC(C)=O)O3)c2n1 (stereo not given)	200 µM		
CC(=O)Nc1nc(OCc2ccc(I)cc2)c2ncn(C3CC(O)C(CO)O3)c2n1 (stereo not given)	269 µM		
Nc1nc(OCc2ccccc2)c2nc[nH]c2n1 [6-O-BENZYLGUANINE]	2 µM	110%	

From ChEMBL document CHEMBL1130140, “O6-(alkyl/aralkyl)guanosine and 2'-deoxyguanosine derivatives: synthesis and ability to enhance chloroethylnitrosourea antitumor action” (1997)
